# Measured values reported in ChEMBL document CHEMBL3352730, “Synthesis and effects on cell viability of flavonols and 3-methyl ether derivatives on human leukemia cells” (Eur J Med Chem, 2014).
# Calls of active or inactive are those of the source. The calls are words filed in the database; no cut-off is given here.
# Experiments:
# [1] = tested on: HL-60; assay: Induction of cell cycle arrest in human HL60 cells assessed as accumulation at G2/M phase at 3 uM after 12 hrs by propidium iodide staining based flow cytometry (reference value: 18.5 +/- 0.5%); assay type: functional
# [2] = tested on: MOLT-3; assay: Induction of apoptosis in human MOLT3 cells assessed as increase in caspase 3/7 activity using DEVD-pNA substrate at 10 uM after 24 hrs; assay type: functional, cell-based
# Method in brief: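 Cells were given 10 µM for 24 h. Lysates were assayed for cleavage of DEVD-pNA (caspase-3/7), IETD-pNA (caspase-8) and LEHD-pNA (caspase-9). Results are expressed as fold over control, from three independent experiments in triplicate.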
# [3] = tested on: HL-60; assay: Induction of cell cycle arrest in human HL60 cells assessed as accumulation at subG1 phase at 10 uM after 24 hrs by propidium iodide staining based flow cytometry (reference value: 3.4 +/- 0.3%); assay type: functional
smiles,measurement,setting,value
O=c1c(O)c(-c2ccc(Br)cc2)oc2ccccc12,Activity,[1],18.2%
same,Activity,[2],Active
same,Activity,[3],20.4%
